Screening data from PubChem.
The list is not random: actives were taken first. Their share in the collection is about 2.2%.
PPC-1+TRAIL kill – compounds killing PPC-1 cancer cells with TRAIL present, primary screen, TRAIL potentiator project, ATPLite luminescence, uHTS; 0.41% of 220,000 active; cell killing (% activity), % at 4 µM or 5 µM; PPC-1 cells + TRAIL, ATPLite viability luminescence;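 active = cell killing above 50% in the first pass at 4 µM, then a duplicate retest at 5 µM averaging 50% or more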
PKD1 inh – inhibitors of human PKD1 kinase, biochemical, fluorescence polarization | inhibition, % (test concentration not listed) | Serine/threonine-protein kinase D1 (Homo sapiens), Q15139 | PKD1 kinase fluorescence polarization assay | 0.056% of 200,000 active; in the data active = inhibition above about 50%
FLuc act counter – FLuc activators, initial screening, artefact control for FLuc-dependent activation tests, biochemical, ATPlite luminescence. Luciferin 4-monooxygenase (Photinus pyralis), P08659. ATPlite luciferase biochemical, 10 min; 0 = ATP-free wells, 1 = DMSO control. activation factor at 10 µM. 200,000 tested, under 10 active. AID 1027, 2008;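 active = luciferase activation factor, scaled between plate controls, of at least 2 with compound at 10 µM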
Target sequence (P08659 whole entry, looked up): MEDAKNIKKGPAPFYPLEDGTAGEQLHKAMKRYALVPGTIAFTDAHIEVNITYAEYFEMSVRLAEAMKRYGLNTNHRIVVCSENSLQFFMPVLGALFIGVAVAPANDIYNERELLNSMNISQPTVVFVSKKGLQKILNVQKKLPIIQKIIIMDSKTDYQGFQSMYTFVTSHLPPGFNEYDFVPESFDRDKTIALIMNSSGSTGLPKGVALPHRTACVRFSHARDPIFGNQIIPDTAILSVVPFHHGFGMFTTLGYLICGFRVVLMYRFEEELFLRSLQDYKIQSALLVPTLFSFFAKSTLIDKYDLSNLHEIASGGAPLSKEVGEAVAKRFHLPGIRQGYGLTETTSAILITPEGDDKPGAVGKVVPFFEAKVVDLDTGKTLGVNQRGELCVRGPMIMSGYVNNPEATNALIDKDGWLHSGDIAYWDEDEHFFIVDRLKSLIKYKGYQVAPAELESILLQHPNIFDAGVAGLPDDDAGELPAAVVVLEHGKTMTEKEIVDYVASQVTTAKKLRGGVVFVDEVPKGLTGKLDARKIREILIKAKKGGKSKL
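Material: luciferase plus luciferin reagent, cell-free. Medium: PBS buffer for ATP. Also added: ATP substrate, dispensed from a 10.24 µM working solution in PBS. Doses: test compounds dosed from 2 mM stocks in 100% DMSO. Incubation: 10 min post-reagent at room temperature. Technique: light output (luminescence). Read-out basis: luminescence gain marking luciferase activators.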
Wee1 stabilizer – Wee1 degradation inhibitors, primary screen, cell-based, HeLa, Wee1K328M-luciferase, luminescence; HeLa Luc-Wee1K328M stability; 100% = proteasome inhibitor MG132 effect; reporter increase, % at 5 µM; 1.2% of 220,000 active; AID 1321, 2008;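 active = activation above the mean of all tested compounds plus 3 SD, set per screening run, cut at about 8.8% in these data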;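 also: cells exposed to compound for 20 h before luminescence read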
FLuc inh counter – firefly luciferase enzyme inhibitors, primary screen, artefact control for luciferase-based inhibitor screens, biochemical, luminescence, ATPLite | Luciferin 4-monooxygenase (Photinus pyralis), P08659 | 10 min | inhibition, % at 10 µM | 1.5% of 200,000 active;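 active = inhibition above about 50% when tested at 10 µM, limit read from the data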
TRAIL sens C8 – viability loss with TRAIL in NB7+C8 cells, primary screen, TRAIL sensitizer project, cell-based, ATPlite luminescence. inhibition (viability loss, TRAIL sensitization), % at 10 µM. 1% of 360,000 active. AID 624354, 2012;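 active = compounds causing at least 50% loss of cell viability in the single-dose screen, relative to plate controls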
Hits are given with their value.

How did O=C(CN(c1cccc(C(F)(F)F)c1)S(=O)(=O)c1ccc(Cl)c([N+](=O)[O-])c1)NCc1ccccc1Cl do in these assays?
PPC-1+TRAIL kill: 66.5; PKD1 inh: inactive; FLuc act counter: inactive; Wee1 stabilizer: inactive; FLuc inh counter: inactive; TRAIL sens C8: inactive

How did CC(C)NC(=O)c1cc2n(n1)C(C(F)(F)F)CC(c1ccco1)N2 (configuration not stated) do in these assays?
PPC-1+TRAIL kill: inactive; PKD1 inh: inactive; FLuc act counter: inactive; Wee1 stabilizer: inactive; FLuc inh counter: inactive; TRAIL sens C8: inactive

What do the screens show for `COCC(C)n1c(SCc2ccc(C(=O)OC)cc2)nc2ccccc2c1=O` (configuration not stated)?
TRAIL sens C8: inactive

Results for CCc1ccc(C2=NNC(=Nc3cccc(S(=O)(=O)N(C)C)c3)SC2)cc1 ?
PPC-1+TRAIL kill: inactive; PKD1 inh: inactive; FLuc act counter: inactive; Wee1 stabilizer: inactive; FLuc inh counter: inactive; TRAIL sens C8: 71

Results for CC(C)(C)N(Cc1ccccc1)C(=O)COC(=O)CNS(=O)(=O)c1ccc2ccccc2c1 ?
TRAIL sens C8: inactive

How did Cc1ccc(-c2nc(N/N=C/c3ccccc3[N+](=O)[O-])c3ccccc3n2)cc1 do in these assays?
PPC-1+TRAIL kill: inactive; PKD1 inh: inactive; FLuc act counter: inactive; Wee1 stabilizer: inactive; FLuc inh counter: 64; TRAIL sens C8: 89

Results for Cc1ccn2cc(C(=O)Nc3nnc(C)s3)nc2c1 ?
PPC-1+TRAIL kill: inactive; PKD1 inh: inactive; FLuc act counter: inactive; Wee1 stabilizer: 8.9; FLuc inh counter: inactive; TRAIL sens C8: inactive

What do the screens show for `O=C(CSC1=Nc2ccccc2C2CC=NN12)Nc1ccc2c(c1)OCO2` (configuration not stated)?
PPC-1+TRAIL kill: inactive; PKD1 inh: inactive; FLuc act counter: inactive; Wee1 stabilizer: inactive; FLuc inh counter: inactive; TRAIL sens C8: inactive

Results for COc1ccc(CN2CCNC(=O)C2CC(=O)NCc2cnn(C)c2)cc1OC (configuration not stated) ?
PPC-1+TRAIL kill: inactive; PKD1 inh: inactive; FLuc act counter: inactive; Wee1 stabilizer: inactive; FLuc inh counter: inactive; TRAIL sens C8: inactive

What do the screens show for `CCOC(=O)c1[nH]c(CO)c(C(=O)OCC)c1C`?
PPC-1+TRAIL kill: inactive; Wee1 stabilizer: inactive; TRAIL sens C8: inactive

What do the screens show for `CCOc1ccc(NS(=O)(=O)c2cc(C(=O)N3CC(C)OC(C)C3)ccc2C)cc1` (configuration not stated)?
TRAIL sens C8: inactive

How did Cc1nc2nc(-c3ccccc3)cc(=O)n2[nH]1 do in these assays?
PPC-1+TRAIL kill: inactive; PKD1 inh: inactive; FLuc act counter: inactive; Wee1 stabilizer: inactive; FLuc inh counter: 56; TRAIL sens C8: inactive

What do the screens show for `Cc1cc(=O)n2nc(N3CCCC3C(=O)Nc3ccc(C(C)C)cc3)sc2n1` (configuration not stated)?
TRAIL sens C8: inactive

Results for COc1cccc(/C=N/NC(=O)CO/N=C(\C)c2cccs2)c1OC ?
PPC-1+TRAIL kill: inactive; PKD1 inh: inactive; FLuc act counter: inactive; Wee1 stabilizer: 10; FLuc inh counter: inactive; TRAIL sens C8: inactive

What do the screens show for `O=C(COc1ccccc1)Nc1nccs1`?
PPC-1+TRAIL kill: inactive; PKD1 inh: inactive; FLuc act counter: inactive; Wee1 stabilizer: 9.6; FLuc inh counter: inactive; TRAIL sens C8: inactive

Results for O=C(Nc1ccccc1)C12CC3CC(C1)CC(n1cnc([N+](=O)[O-])n1)(C3)C2 ?
PPC-1+TRAIL kill: inactive; PKD1 inh: inactive; FLuc act counter: inactive; Wee1 stabilizer: inactive; FLuc inh counter: inactive; TRAIL sens C8: inactive

What do the screens show for `CC(=O)Nc1nnc(SCC(=O)N2C(C)CCCC2C)s1` (configuration not stated)?
TRAIL sens C8: inactive

What do the screens show for `Cc1ccc(NC(=O)c2cc3ccccc3oc2=O)cc1S(=O)(=O)N(C)C`?
PPC-1+TRAIL kill: inactive; PKD1 inh: inactive; FLuc act counter: inactive; Wee1 stabilizer: inactive; FLuc inh counter: 87; TRAIL sens C8: 56

Results for O=C(O)c1cccc(NC(=O)c2ccc3c(c2)C(=O)N(CC2CCCO2)C3=O)c1 (configuration not stated) ?
PPC-1+TRAIL kill: inactive; PKD1 inh: inactive; FLuc act counter: inactive; Wee1 stabilizer: inactive; FLuc inh counter: 51; TRAIL sens C8: inactive

Results for O=C(COC(=O)c1n[nH]c2ccccc12)NC(=O)NC12CC3CC(CC(C3)C1)C2 ?
PPC-1+TRAIL kill: inactive; PKD1 inh: inactive; FLuc act counter: inactive; Wee1 stabilizer: inactive; FLuc inh counter: inactive; TRAIL sens C8: 57

What do the screens show for `NS(=O)(=O)c1ccc(CCNC(=O)CSc2nc3ccsc3c(=O)n2CC2CCC(C(=O)O)CC2)cc1` (configuration not stated)?
PPC-1+TRAIL kill: inactive; PKD1 inh: inactive; FLuc act counter: inactive; Wee1 stabilizer: 10.7; FLuc inh counter: inactive; TRAIL sens C8: inactive

How did Cc1nc(N)nc(N)c1-c1ccc([N+](=O)[O-])cc1 do in these assays?
TRAIL sens C8: 74.7

How did CC1(C(=O)Nc2ccc(S(=O)(=O)Nc3ncccn3)cc2)CCCC1 do in these assays?
TRAIL sens C8: inactive

How did CC(C)(C)c1ccc(C(=O)Nc2cccc(-n3cnnn3)c2)cc1 do in these assays?
TRAIL sens C8: 71.1

Results for CCc1ccc(/C=C2\SC(=S)N(CCCC(=O)N3CCN(C)CC3)C2=O)cc1 ?
TRAIL sens C8: 86.9

How did Cc1c(CCCl)c(Cl)n2c(nc3ccccc32)c1C#N do in these assays?
TRAIL sens C8: 88.3

Results for O=Cc1ccc(-c2cccc([N+](=O)[O-])c2)o1 ?
PPC-1+TRAIL kill: inactive; Wee1 stabilizer: 10; TRAIL sens C8: inactive

Results for N#CC[n+]1cc(-c2ccc(Cl)cc2)n2c1CCC2 ?
PPC-1+TRAIL kill: inactive; PKD1 inh: inactive; FLuc act counter: inactive; Wee1 stabilizer: 8.9; FLuc inh counter: inactive; TRAIL sens C8: inactive

How did COc1cc(SC)ccc1C(=O)N(Cc1ccccc1)c1ccccn1 do in these assays?
PPC-1+TRAIL kill: inactive; Wee1 stabilizer: inactive; TRAIL sens C8: inactive

What do the screens show for `CC(C)NC(=O)Nc1ccc2c(c1)C(=O)N([C@H](C)CO)C[C@H](C)[C@@H](CN(C)C(=O)NC(C)C)O2`?
TRAIL sens C8: inactive

What do the screens show for `CCOc1ccccc1CNC(=O)C1CCN(S(=O)(=O)N2CCC(C)CC2)CC1`?
TRAIL sens C8: inactive

Results for c1cc(-c2cc3cc(N4CCOCC4)ccc3o2)cs1 ?
TRAIL sens C8: 79

How did CN1CCCN(C(=O)CNC(=O)c2ccccc2F)CC1 do in these assays?
TRAIL sens C8: inactive

How did O=C(N/N=C/c1coc2ccccc2c1=O)c1ccccc1 do in these assays?
PPC-1+TRAIL kill: inactive; PKD1 inh: inactive; FLuc act counter: inactive; Wee1 stabilizer: inactive; FLuc inh counter: inactive; TRAIL sens C8: inactive
